Reference: ChEMBL document CHEMBL1127450, “Synthesis and antiviral activity evaluation of some aminoadamantane derivatives” (1994)
≈ marks a conversion by molar mass, not a printed value.

Experiments:
Type in all cases: functional
[1] = system: CCRF-CEM; assay: tested for minimum inhibitory concentration required to reduce virus-induced cell viability by 50% on CEM cell line; conditions: Homo sapiens
[2] = system: CCRF-CEM; assay: tested for minimum inhibitory concentration required to reduce virus-induced cytopathicity by 50% on CEM cell line infected with HIV-2 virus; conditions: Homo sapiens
[3] = system: CCRF-CEM; assay: tested for minimum inhibitory concentration required to reduce virus-induced cytopathicity by 50% was evaluated on CEM cell line infected with HIV-1 virus; conditions: Homo sapiens
[4] = system: HEF; assay: Tested for minimum inhibitory concentration required to reduce virus-induced cytopathicity by 50% on HEF cell line infected with HSV-1 virus; conditions: Homo sapiens
How it was run: (§1)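 Human embryonic skin-muscle fibroblasts (HEF) were infected with the stated virus. The value is the concentration that reduces virus-induced cytopathicity by 50%. Values are averages of at least two separate experiments.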

[5] = system: HEF; assay: tested for minimum inhibitory concentration required to cause a microscopically detectable alteration of normal cell morphology by 50% on HEF cell line; conditions: Homo sapiens
How it was run: (§2)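 Human embryonic skin-muscle fibroblasts (HEF) were used. The value is the minimum concentration that causes a microscopically detectable alteration of normal cell morphology. Values are averages of at least two separate experiments.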

[6] = system: HEF; assay: tested for minimum inhibitory concentration required to reduce […] by 50% on HEF cell line; conditions: Homo sapiens
How it was run: (§3)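 Human embryonic lung fibroblasts (HEF) were used for cell proliferation. The value is the concentration that reduces cell proliferation by 50%. Values are averages of at least two separate experiments.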

[7] = system: HEF; assay: tested for minimum inhibitory concentration required to reduce virus-induced cytopathicity by 50% on HEF cell line infected with HSV-2 virus; conditions: Homo sapiens; how it was run: as §1
[8] = system: HEF; assay: tested for minimum inhibitory concentration required to reduce virus-induced cytopathicity by 50% on HEF cell line infected with vaccinia virus; conditions: Homo sapiens; how it was run: as §1
[9] = system: HEF; assay: tested for minimum inhibitory concentration required to reduce virus-induced cytopathicity by 50% on HEF cell line infected with vesicular stomatitis virus; conditions: Homo sapiens; how it was run: as §1
[10] = system: HEF; assay: Tested for minimum inhibitory concentration required to reduce virus-induced cytopathicity by 50% on HEF cell line infected with thymidine kinase-deficient herpes simplex virus type 1 (TK-HSV-1); conditions: Homo sapiens; how it was run: as §1
[11] = system: HeLa; assay: Tested for minimum inhibitory concentration required to reduce virus-induced cytopathicity by 50% on HeLa cell line infected with RSV virus; conditions: Homo sapiens
How it was run: (§4)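 HeLa (human epithelial), MDCK (Madin-Darby canine kidney) or Vero (African green monkey kidney) cells were infected with the stated virus. The value is the concentration that reduces virus-induced cytopathicity by 50%. Values are averages of at least two separate experiments.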

[12] = system: HeLa; assay: tested for minimum inhibitory concentration required to cause a microscopically detectable alteration of normal cell morphology by 50% on HeLa cell line; conditions: Homo sapiens
How it was run: (§5)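 HeLa (human epithelial), MDCK (Madin-Darby canine kidney) or Vero (African green monkey kidney) cells were scored by microscopy. The value is the minimum concentration that causes a detectable alteration of normal cell morphology. Values are averages of at least two separate experiments.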

[13] = system: HeLa; assay: tested for minimum inhibitory concentration required to reduce virus-induced cytopathicity by 50% on HeLa cell line infected with polio 1 virus; conditions: Homo sapiens; how it was run: as §4
[14] = system: MDCK; assay: tested for minimum inhibitory concentration required to cause a microscopically detectable alteration of normal cell morphology by 50% on MDCK cell line; conditions: Canis lupus familiaris; how it was run: as §5
[15] = system: MDCK; assay: Tested for minimum inhibitory concentration required to reduce virus-induced cytopathicity by 50% on MDCK cell line infected with influenza A virus; conditions: Canis lupus familiaris; how it was run: as §4
[16] = system: MDCK; assay: Tested for minimum inhibitory concentration required to reduce virus-induced cytopathicity by 50% on MDCK cell line infected with influenza B virus; conditions: Canis lupus familiaris; how it was run: as §4
[17] = system: Vero; assay: tested for minimum inhibitory concentration required to cause a microscopically detectable alteration of normal cell morphology by 50% on vero cell line; conditions: Chlorocebus sabaeus; how it was run: as §5
[18] = system: Vero; assay: tested for minimum inhibitory concentration required to reduce virus-induced cytopathicity by 50% on vero cell line infected with Reo 1 virus; conditions: Chlorocebus sabaeus; how it was run: as §4
[19] = system: Vero; assay: tested for minimum inhibitory concentration required to reduce virus-induced cytopathicity by 50% on vero cell line infected with coxsackie B4 virus; conditions: Chlorocebus sabaeus; how it was run: as §4
[20] = system: Vero; assay: tested for minimum inhibitory concentration required to reduce virus-induced cytopathicity by 50% on vero cell line infected with semliki forest virus; conditions: Chlorocebus sabaeus; how it was run: as §4
[21] = system: Vero; assay: tested for minimum inhibitory concentration required to reduce virus-induced cytopathicity by 50% on vero cell line infected with sindbis virus; conditions: Chlorocebus sabaeus; how it was run: as §4
[22] = system: Vero; assay: Tested for minimum inhibitory concentration required to reduce virus-induced cytopathicity by 50% on vero cell line infected with parainfluenza 3 virus; conditions: Chlorocebus sabaeus; how it was run: as §4
[23] = system: CCRF-CEM; assay: Tested for minimum inhibitory concentration required to reduce virus-induced cell viability by 50% on CEM cell line.; conditions: Homo sapiens
[24] = system: CCRF-CEM; assay: Tested for minimum inhibitory concentration required to reduce virus-induced cytopathicity by 50% on CEM cell line infected with HIV-2 virus; conditions: Homo sapiens
[25] = system: CCRF-CEM; assay: Tested for minimum inhibitory concentration required to reduce virus-induced cytopathicity by 50% was evaluated on CEM cell line infected with HIV-1 virus; conditions: Homo sapiens
[26] = system: HEF; assay: Tested for minimum inhibitory concentration required to cause a microscopically detectable alteration of normal cell morphology by 50% on HEF cell line; conditions: Homo sapiens; how it was run: as §2
[27] = system: HEF; assay: Tested for minimum inhibitory concentration required to reduce […] by 50% on HEF cell line; conditions: Homo sapiens; how it was run: as §3
[28] = system: HEF; assay: Tested for minimum inhibitory concentration required to reduce virus-induced cytopathicity by 50% on HEF cell line infected with vesicular stomatitis virus; conditions: Homo sapiens; how it was run: as §1
[29] = system: HEF; assay: Tested for minimum inhibitory concentration required to reduce virus-induced cytopathicity by 50% on HEF cell line infected with HSV-2 virus; conditions: Homo sapiens; how it was run: as §1
[30] = system: HEF; assay: Tested for minimum inhibitory concentration required to reduce virus-induced cytopathicity by 50% on HEF cell line infected with vaccinia virus; conditions: Homo sapiens; how it was run: as §1
[31] = system: HeLa; assay: Tested for minimum inhibitory concentration required to cause a microscopically detectable alteration of normal cell morphology by 50% on HeLa cell line; conditions: Homo sapiens; how it was run: as §5
[32] = system: HeLa; assay: Tested for minimum inhibitory concentration required to reduce virus-induced cytopathicity by 50% on HeLa cell line infected with polio 1 virus; conditions: Homo sapiens; how it was run: as §4
[33] = system: MDCK; assay: Tested for minimum inhibitory concentration required to cause a microscopically detectable alteration of normal cell morphology by 50% on MDCK cell line; conditions: Canis lupus familiaris; how it was run: as §5
[34] = system: Vero; assay: Tested for minimum inhibitory concentration required to cause a microscopically detectable alteration of normal cell morphology by 50% on vero cell line; conditions: Chlorocebus sabaeus; how it was run: as §5
[35] = system: Vero; assay: Tested for minimum inhibitory concentration required to reduce virus-induced cytopathicity by 50% on vero cell line infected with Reo 1 virus; conditions: Chlorocebus sabaeus; how it was run: as §4
[36] = system: Vero; assay: Tested for minimum inhibitory concentration required to reduce virus-induced cytopathicity by 50% on vero cell line infected with coxsackie B4 virus; conditions: Chlorocebus sabaeus; how it was run: as §4
[37] = system: Vero; assay: Tested for minimum inhibitory concentration required to reduce virus-induced cytopathicity by 50% on vero cell line infected with semliki forest virus; conditions: Chlorocebus sabaeus; how it was run: as §4
[38] = system: Vero; assay: Tested for minimum inhibitory concentration required to reduce virus-induced cytopathicity by 50% on vero cell line infected with sindbis virus; conditions: Chlorocebus sabaeus; how it was run: as §4

## C1CN(CC2CC2)C2(C1)C1CC3CC(C1)CC2C3 (centres undefined)
[1]
  MIC50: > 200 mg/L
[2]
  MIC50: > 200 mg/L
[3]
  MIC50: > 200 mg/L
[4]
  MIC50: 300 mg/L (≈ 1220 µM)
[5]
  MIC50: > 400 mg/L
[6]
  MIC50: > 200 mg/L
[7]
  MIC50: > 400 mg/L
[8]
  MIC50: 100 mg/L (≈ 407 µM)
[9]
  MIC50: 150 mg/L (≈ 611 µM)
[10]
  MIC50: ≥ 400 mg/L
[11]
  MIC50: ≥ 150 mg/L
[12]
  MIC50: > 400 mg/L
[13]
  MIC50: > 400 mg/L
[14]
  MIC50: 100 mg/L (≈ 407 µM)
[15]
  MIC50: ≥ 40 mg/L
[16]
  MIC50: > 100 mg/L
[17]
  MIC50: > 400 mg/L
[18]
  MIC50: > 400 mg/L
[19]
  MIC50: > 400 mg/L
[20]
  MIC50: > 400 mg/L
[21]
  MIC50: > 400 mg/L
[22]
  MIC50: > 400 mg/L

## O=C(Nc1ccc(Cl)cc1)N1CCCC12C1CC3CC(C1)CC2C3 (centres undefined)
[23]
  MIC50: 3.4 mg/L (≈ 9.86 µM)
[24]
  MIC50: > 1.6 mg/L
[25]
  MIC50: > 1.6 mg/L
[26]
  MIC50: 40 mg/L (≈ 116 µM)
[27]
  MIC50: 150 mg/L (≈ 435 µM)
[4]
  MIC50: > 20 mg/L
[28]
  MIC50: > 20 mg/L
[29]
  MIC50: > 20 mg/L
[10]
  MIC50: > 20 mg/L
[30]
  MIC50: > 20 mg/L
[31]
  MIC50: 100 mg/L (≈ 290 µM)
[11]
  MIC50: > 20 mg/L
[32]
  MIC50: > 70 mg/L
[15]
  MIC50: 2.4 mg/L (≈ 6.96 µM)
[16]
  MIC50: > 20 mg/L
[33]
  MIC50: 20 mg/L (≈ 58 µM)
[34]
  MIC50: 100 mg/L (≈ 290 µM)
[35]
  MIC50: > 70 mg/L
[36]
  MIC50: > 70 mg/L
[22]
  MIC50: > 70 mg/L
[37]
  MIC50: > 70 mg/L
[38]
  MIC50: > 70 mg/L
